Measured values reported in ChEMBL document CHEMBL3244382, “Structural requirements for antileukemic activity among the naturally occurring and semisynthetic maytansinoids” (J Med Chem, 1978).
In brackets after ≈: the same amount, converted by molar mass. Activity calls are given as the source filed them.

Legend:
Mus musculus [1] = experiment: Toxicity in PS mouse allografted with mouse P388 cells assessed as change in body weight at 3.1 ug/kg relative to control; format: organism-based; conditions: in vivo, 0.0031 mg/kg
Outline: (§1)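 P388 (PS) leukemia in mice, 6 mice per dose group. Weight change is the difference in grams between treated and control animals. Survivors are recorded on toxicity day, normally 4 days after the first injection.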

Mus musculus [2] = experiment: Toxicity in PS mouse allografted with mouse P388 cells assessed as change in body weight at 0.8 ug/kg relative to control; format: organism-based; conditions: in vivo, 0.0008 mg/kg
Outline: (§2)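 PS (P388 leukemia) mice, six per dose group. Toxicity read as the difference in grams between the weights of treated and control animals.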

Mus musculus [3] = experiment: Toxicity in PS mouse allografted with mouse P388 cells assessed as survival at 50 ug/kg after 4 days; format: organism-based; conditions: in vivo, 0.05 mg/kg, 96 h
Outline: (§3)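 PS (P388) leukemic mice, six started per dose group. Toxicity scored as survivors on the toxicity day over the number of mice started. The toxicity day is normally 4 days after the first injection.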

Mus musculus [4] = experiment: Toxicity in PS mouse allografted with mouse P388 cells assessed as survival at 100 ug/kg after 4 days; format: organism-based; conditions: in vivo, 0.1 mg/kg, 96 h; outline: as §3
Mus musculus [5] = experiment: Toxicity in PS mouse allografted with mouse P388 cells assessed as survival at 25 ug/kg after 4 days; format: organism-based; conditions: in vivo, 0.025 mg/kg, 96 h; outline: as §3
Mus musculus [6] = experiment: Toxicity in PS mouse allografted with mouse P388 cells assessed as survival at 12.5 ug/kg after 4 days; format: organism-based; conditions: in vivo, 0.0125 mg/kg, 96 h; outline: as §3
Mus musculus [7] = experiment: Toxicity in PS mouse allografted with mouse P388 cells assessed as survival at 6.2 ug/kg after 4 days; format: organism-based; conditions: in vivo, 0.0062 mg/kg, 96 h; outline: as §3
Mus musculus [8] = experiment: Toxicity in PS mouse allografted with mouse P388 cells assessed as survival at 3.1 ug/kg after 4 days; format: organism-based; conditions: in vivo, 0.0031 mg/kg, 96 h; outline: as §3
Mus musculus [9] = experiment: Toxicity in PS mouse allografted with mouse P388 cells assessed as survival at 1.6 ug/kg after 4 days; format: organism-based; conditions: in vivo, 0.0016 mg/kg, 96 h; outline: as §3
Mus musculus [10] = experiment: Toxicity in PS mouse allografted with mouse P388 cells assessed as survival at 0.8 ug/kg after 4 days; format: organism-based; conditions: in vivo, 0.0008 mg/kg, 96 h; outline: as §3
Mus musculus [11] = experiment: Toxicity in PS mouse allografted with mouse P388 cells assessed as survival at 200 ug/kg after 4 days; format: organism-based; conditions: in vivo, 0.2 mg/kg, 96 h; outline: as §3
Mus musculus [12] = experiment: Toxicity in PS mouse allografted with mouse P388 cells assessed as survival at 1.5 ug/kg after 4 days; format: organism-based; conditions: in vivo, 0.0015 mg/kg, 96 h; outline: as §3
Mus musculus [13] = experiment: Toxicity in PS mouse allografted with mouse P388 cells assessed as change in body weight at 100 ug/kg relative to control; format: organism-based; conditions: in vivo, 0.1 mg/kg; outline: as §1
Mus musculus [14] = experiment: Toxicity in PS mouse allografted with mouse P388 cells assessed as change in body weight at 50 ug/kg relative to control; format: organism-based; conditions: in vivo, 0.05 mg/kg; outline: as §1
Mus musculus [15] = experiment: Toxicity in PS mouse allografted with mouse P388 cells assessed as change in body weight at 25 ug/kg relative to control; format: organism-based; conditions: in vivo, 0.025 mg/kg; outline: as §1
Mus musculus [16] = experiment: Toxicity in PS mouse allografted with mouse P388 cells assessed as change in body weight at 12.5 ug/kg relative to control; format: organism-based; conditions: in vivo, 0.0125 mg/kg; outline: as §1
Mus musculus [17] = experiment: Toxicity in PS mouse allografted with mouse P388 cells assessed as change in body weight at 6.2 ug/kg relative to control; format: organism-based; conditions: in vivo, 0.0062 mg/kg; outline: as §1
Mus musculus [18] = experiment: Toxicity in PS mouse allografted with mouse P388 cells assessed as change in body weight at 200 ug/kg relative to control; format: organism-based; conditions: in vivo, 0.2 mg/kg; outline: as §1
Mus musculus [19] = experiment: Toxicity in PS mouse allografted with mouse P388 cells assessed as change in body weight at 1.5 ug/kg relative to control; format: organism-based; conditions: in vivo, 0.0015 mg/kg; outline: as §2
P388 [20] = experiment: Antitumor activity against mouse P388 cells allografted in PS mouse assessed as median survival time at 100 ug/kg relative to control; format: functional
Outline: (§4)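 P388 leukemia (PS) in mice, six mice started per dose group. Read-out is T/C: median survival time of the treated group divided by that of the untreated control group, expressed as a percent. The NIH protocol counts a compound as active when T/C > 125%.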

P388 [21] = experiment: Antitumor activity against mouse P388 cells allografted in PS mouse assessed as median survival time at 50 ug/kg relative to control; format: functional; outline: as §4
P388 [22] = experiment: Antitumor activity against mouse P388 cells allografted in PS mouse assessed as median survival time at 25 ug/kg relative to control; format: functional; outline: as §4
P388 [23] = experiment: Antitumor activity against mouse P388 cells allografted in PS mouse assessed as median survival time at 12.5 ug/kg relative to control; format: functional; outline: as §4
P388 [24] = experiment: Antitumor activity against mouse P388 cells allografted in PS mouse assessed as median survival time at 6.2 ug/kg relative to control; format: functional; outline: as §4
P388 [25] = experiment: Antitumor activity against mouse P388 cells allografted in PS mouse assessed as median survival time at 3.1 ug/kg relative to control; format: functional; outline: as §4
P388 [26] = experiment: Antitumor activity against mouse P388 cells allografted in PS mouse assessed as median survival time at 0.8 ug/kg relative to control; format: functional; outline: as §4
P388 [27] = experiment: Antitumor activity against mouse P388 cells allografted in PS mouse assessed as median survival time at 200 ug/kg relative to control; format: functional; outline: as §4
P388 [28] = experiment: Antitumor activity against mouse P388 cells allografted in PS mouse assessed as median survival time at 1.5 ug/kg relative to control; format: functional; outline: as §4
KB = experiment: Cytotoxicity against human KB cells; format: functional; conditions: read-out: ED50 (the source's name)
Tubulin (Homo sapiens) = Tubulin (Homo sapiens) (UniProt P68371+Q9H4B7+P0DPH7+P68366+Q13509+Q71U36+P04350+Q3ZCM7+P07437+P68363+Q9BQE3+Q6PEY2+Q13885+Q9BVA1+Q9BUF5); experiment: Inhibition of brain tubulin polymerization (unknown origin) at 37 degC by spectrophotometry
Paracentrotus lividus = experiment: Antimitotic activity against sea urchin eggs assessed as drug level causing inhibition of mitosis; format: functional; conditions: Egg
Mus musculus [29] = experiment: Toxicity in PS mouse allografted with mouse P388 cells assessed as survival at 1.8 ug/kg after 4 days; format: organism-based; conditions: in vivo, 0.0018 mg/kg, 96 h; outline: as §3
Mus musculus [30] = experiment: Toxicity in PS mouse allografted with mouse P388 cells assessed as survival at 0.9 ug/kg after 4 days; format: organism-based; conditions: in vivo, 0.0009 mg/kg, 96 h; outline: as §3
Mus musculus [31] = experiment: Toxicity in PS mouse allografted with mouse P388 cells assessed as change in body weight at 1.8 ug/kg relative to control; format: organism-based; conditions: in vivo, 0.0018 mg/kg; outline: as §1
Mus musculus [32] = experiment: Toxicity in PS mouse allografted with mouse P388 cells assessed as change in body weight at 0.9 ug/kg relative to control; format: organism-based; conditions: in vivo, 0.0009 mg/kg; outline: as §1
P388 [33] = experiment: Antitumor activity against mouse P388 cells allografted in PS mouse assessed as median survival time at 1.8 ug/kg relative to control; format: functional; outline: as §4
P388 [34] = experiment: Antitumor activity against mouse P388 cells allografted in PS mouse assessed as median survival time at 0.9 ug/kg relative to control; format: functional; outline: as §4

| Structure (SMILES) | Activity (Mus musculus [1]) [g] | Activity (Mus musculus [3]) | Activity (Mus musculus [4]) | Activity (Mus musculus [5]) | Activity (Mus musculus [6]) | Activity (Mus musculus [7]) | Activity (Mus musculus [8]) | Activity (Mus musculus [11]) | Activity (Mus musculus [13]) [g] | Activity (Mus musculus [14]) [g] | Activity (Mus musculus [15]) [g] | Activity (Mus musculus [16]) [g] | Activity (Mus musculus [17]) [g] | Activity (Mus musculus [18]) [g] | T/C (P388 [20]) [%] | T/C (P388 [21]) [%] | T/C (P388 [22]) [%] | T/C (P388 [23]) [%] | T/C (P388 [24]) [%] | T/C (P388 [25]) [%] | also measured |
| --- | --- | --- | --- | --- | --- | --- | --- | --- | --- | --- | --- | --- | --- | --- | --- | --- | --- | --- | --- | --- | --- |
| COc1cc2cc(c1Cl)N(C)C(=O)C[C@H](OC(C)=O)[C@]1(C)O[C@H]1[C@H](C)[C@@H]1C[C@@](O)(NC(=O)O1)[C@H](OC)/C=C/C=C(\C)C2 | -1 | Non-toxic | Non-toxic | Non-toxic | Non-toxic | Non-toxic | Non-toxic | Non-toxic | -0.6 | -0.3 | -1.2 | 0.3 | 0.5 | -3.7 | 230 | 183 | 173 | 158 | 150 | 133 | Activity (Mus musculus [2]): 0 g; Activity (Mus musculus [9]): Non-toxic; Activity (Mus musculus [10]): Non-toxic; Activity (Mus musculus [12]): Non-toxic; Activity (Mus musculus [19]): -1.1 g; T/C (P388 [26]): 110%; T/C (P388 [27]): 100%; T/C (P388 [28]): 150%; EC50 (KB): 0.0018 ng/mL (≈ 0.00296 nM); inhibition (Tubulin (Homo sapiens)): Active; Activity (Paracentrotus lividus): 1 ×10⁻⁸ mol/L |
| COc1cc2cc(c1Cl)N(C)C(=O)C[C@H](OC(=O)CBr)[C@]1(C)O[C@H]1[C@H](C)[C@@H]1C[C@@](O)(NC(=O)O1)[C@H](OC)/C=C/C=C(\C)C2 | -0.2 | Non-toxic | Non-toxic | Non-toxic | Non-toxic | Non-toxic | Non-toxic | Toxic | -1.3 | -0.3 | -0.5 | -0.3 | 0.2 | -2.5 | 232 | 189 | 162 | 153 | 146 | 130 | Activity (Mus musculus [29]): Non-toxic; Activity (Mus musculus [30]): Non-toxic; Activity (Mus musculus [31]): -0.6 g; Activity (Mus musculus [32]): -0.4 g; T/C (P388 [27]): < 80%; T/C (P388 [33]): 131%; T/C (P388 [34]): 129%; EC50 (KB): 0.44 ng/mL (≈ 0.641 nM); inhibition (Tubulin (Homo sapiens)): Active; Activity (Paracentrotus lividus): 1 ×10⁻⁸ mol/L |
